Each structure is given as a SMILES string.

Assay type in all cases: functional, cell-based; call rule not given here
Assay [1] deals with T1, 5-hydroxytryptamine receptor 2C (Homo sapiens) (UniProt P28335).
T1 sequence (whole entry): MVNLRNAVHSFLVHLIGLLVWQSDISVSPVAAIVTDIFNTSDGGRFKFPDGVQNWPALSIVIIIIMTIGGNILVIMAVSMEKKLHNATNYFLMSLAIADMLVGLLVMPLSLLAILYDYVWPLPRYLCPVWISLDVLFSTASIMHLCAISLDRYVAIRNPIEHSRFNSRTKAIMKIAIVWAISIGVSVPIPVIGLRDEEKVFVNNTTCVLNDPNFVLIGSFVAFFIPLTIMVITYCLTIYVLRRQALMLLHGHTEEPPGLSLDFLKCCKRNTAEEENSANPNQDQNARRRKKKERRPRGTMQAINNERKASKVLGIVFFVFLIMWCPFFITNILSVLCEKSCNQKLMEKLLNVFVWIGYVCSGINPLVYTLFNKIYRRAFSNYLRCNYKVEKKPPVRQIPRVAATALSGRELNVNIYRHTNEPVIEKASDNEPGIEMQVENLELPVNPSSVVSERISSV
As to the kind of experiment: Agonist activity at human 5HT2C receptor expressed in HEK293 cells assessed as calcium flux measured every sec for 3 mins by FLIPR assay relative to 5HT. The essentials:
(§1)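 Calcium flux (Gαq-mediated) in HEK-293 cells stably expressing human 5-HT2A, 5-HT2B or 5-HT2C (INI isoform). […] Racemic trans mixtures were tested unless otherwise stated.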
(In general: Calcium flux is commonly read through the fluorescence of an indicator in the cells.)

The target in assay [2] is T2, 5-hydroxytryptamine receptor 2A (Homo sapiens, UniProt P28223). As to the kind of experiment: Agonist activity at human 5HT2A receptor expressed in HEK293 cells assessed as calcium flux measured every sec for 3 mins by FLIPR assay.
The target of assay [3] is T3, 5-hydroxytryptamine receptor 2C (Homo sapiens, UniProt P28335).
T3 sequence (P28335 whole entry): T1 sequence (whole entry)
As to the kind of experiment: Agonist activity at human 5HT2C receptor expressed in HEK293 cells assessed as calcium flux measured every sec for 3 mins by FLIPR assay.

Assay [4] deals with T4, 5-hydroxytryptamine receptor 2B (Homo sapiens, UniProt P41595). As to the kind of experiment: Agonist activity at human 5HT2B receptor expressed in HEK293 cells assessed as calcium flux measured every sec for 3 mins by FLIPR assay.
In assay [5] the target is T4, 5-hydroxytryptamine receptor 2B. As to the kind of experiment: Agonist activity at human 5HT2B receptor expressed in HEK293 cells assessed as calcium flux measured every sec for 3 mins by FLIPR assay relative to 5HT. The procedure, abridged: as §1
Assay [6] has as its target T2, 5-hydroxytryptamine receptor 2A. As to the kind of experiment: Agonist activity at human 5HT2A receptor expressed in HEK293 cells assessed as calcium flux measured every sec for 3 mins by FLIPR assay relative to 5HT. The procedure, abridged:
as §1

T2 sequence (P28223 whole entry): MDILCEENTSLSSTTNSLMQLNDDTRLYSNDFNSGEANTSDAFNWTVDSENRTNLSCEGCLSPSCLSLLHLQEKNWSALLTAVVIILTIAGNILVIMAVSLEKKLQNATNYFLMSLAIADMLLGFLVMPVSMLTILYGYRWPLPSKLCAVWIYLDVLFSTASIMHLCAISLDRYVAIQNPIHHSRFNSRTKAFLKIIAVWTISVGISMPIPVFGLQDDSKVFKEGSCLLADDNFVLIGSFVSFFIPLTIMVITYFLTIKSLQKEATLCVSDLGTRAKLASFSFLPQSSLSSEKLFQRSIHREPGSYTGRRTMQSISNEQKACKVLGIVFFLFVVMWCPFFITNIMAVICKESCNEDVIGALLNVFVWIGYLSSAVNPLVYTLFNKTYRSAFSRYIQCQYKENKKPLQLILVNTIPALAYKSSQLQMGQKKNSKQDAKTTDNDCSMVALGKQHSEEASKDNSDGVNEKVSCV
T4 sequence (P41595 whole entry): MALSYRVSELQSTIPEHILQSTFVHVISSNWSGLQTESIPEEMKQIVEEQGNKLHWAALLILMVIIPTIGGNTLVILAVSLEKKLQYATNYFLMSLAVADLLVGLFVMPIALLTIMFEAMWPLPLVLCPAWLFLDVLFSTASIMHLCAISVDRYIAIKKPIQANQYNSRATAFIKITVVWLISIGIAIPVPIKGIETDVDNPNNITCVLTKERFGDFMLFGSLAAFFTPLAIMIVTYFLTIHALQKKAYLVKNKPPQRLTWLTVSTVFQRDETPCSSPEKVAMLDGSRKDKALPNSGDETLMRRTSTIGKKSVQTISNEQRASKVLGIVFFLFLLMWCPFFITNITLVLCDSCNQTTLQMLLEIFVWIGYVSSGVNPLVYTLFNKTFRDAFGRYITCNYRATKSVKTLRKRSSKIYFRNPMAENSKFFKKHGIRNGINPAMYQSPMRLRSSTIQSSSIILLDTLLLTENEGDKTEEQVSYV

Take `Cl.NC[C@@H]1C[C@H]1c1ccccc1OCC1CC1`: the Emax – broadly, the maximal effect, on the per cent scale that the assay sets – in assay [1] worked out at 51%. Moreover, the EC50 – broadly, the concentration giving half of the maximal effect – is “Not Active” in assay [2] (hek293), 978 nM in assay [3] (read-out: EC50) and “Not Active” in assay [4] (hek293).

As for `NC[C@H]1C[C@@H]1c1cc(F)ccc1OCC1CC1`, the values for the EC50 in assay [2] (read-out: EC50), in assay [3] (read-out: EC50) and in assay [4] (read-out: EC50) were 894 nM, 21 nM and 289 nM, respectively.

Turning to `NC[C@H]1C[C@@H]1c1ccccc1OCC1CC1`, the Emax in assay [1] amounted to 61%.

As to `COc1ccc(-c2cccc(C)c2)cc1[C@H]1C[C@@H]1CN.Cl` (racemic), the Emax in assay [1] is 69%. Besides, the EC50 entry in assay [2] (hek293) is “Not Active”; in assay [3] (read-out: EC50), 8710 nM; in assay [4] (hek293) it was “Not Active”.

`COc1ccc(-c2ccc(C)cc2)cc1[C@H]1C[C@@H]1CN.Cl` (racemic): the EC50 result in assay [2] (hek293), in assay [3] (hek293) and in assay [4] (hek293) was “Not Active” in each case.

For `COc1ccc(-c2ccccc2F)cc1[C@H]1C[C@@H]1CN.Cl` (racemic), the Emax in assay [1] came out at 69%. For the same compound, the values for the EC50 result in assay [2] (hek293), in assay [3] (read-out: EC50) and in assay [4] (hek293) were “Not Active”, 3310 nM and “Not Active”, respectively.

Turning to `COc1ccc(-c2cccc(F)c2)cc1[C@H]1C[C@@H]1CN.Cl` (racemic), the Emax in assay [1] is 59%. The EC50 entry is “Not Active” in assay [2] (hek293), 7240 nM in assay [3] (read-out: EC50) and “Not Active” in assay [4] (hek293).

In the case of `COc1ccc(-c2ccc(F)cc2)cc1[C@H]1C[C@@H]1CN.Cl` (racemic), the Emax in assay [1] came to 83%. In addition, the EC50 entry in assay [2] (hek293) is “Not Active”; in assay [3] (read-out: EC50), 2190 nM; in assay [4] (hek293) it was “Not Active”.

As for `CCCCc1ccc(-c2ccc(OC)c([C@H]3C[C@@H]3CN)c2)cc1.Cl` (racemic), the 50% effective concentration (EC50) entry in assay [2] (hek293), in assay [3] (hek293) and in assay [4] (hek293) was “Not Active” throughout.

In the case of `Cc1ccc(OCC(C)C)c([C@H]2C[C@@H]2CN)c1.Cl` (racemic), the EC50 result in assay [2] (hek293), in assay [3] (hek293) and in assay [4] (hek293) was “Not Active” in each case.

On to `CCCCOc1ccc(C)cc1[C@H]1C[C@@H]1CN.Cl` (racemic), for which the EC50 result in assay [2] (hek293), in assay [3] (hek293) and in assay [4] (hek293) was “Not Active” each time.

As to `CCOc1ccccc1[C@H]1C[C@@H]1CN` (racemic), the Emax in assay [1] is 99%; in assay [5] it was 48%; in assay [6] it was 64%. The EC50 in assay [2] (read-out: EC50) is 3020 nM; in assay [3] (read-out: EC50), 18 nM; in assay [4] (read-out: EC50), 331 nM.

Take `CCCOc1ccccc1[C@H]1C[C@@H]1CN.Cl` (racemic): the values for the Emax in assay [1] and in assay [5] were 70% and 16%, respectively. Moreover, the EC50 result in assay [2] (hek293) is “Not Active”; in assay [3] (read-out: EC50), 24 nM; in assay [4] (read-out: EC50), 304 nM.

In the case of `CC(C)COc1ccccc1[C@H]1C[C@@H]1CN.Cl` (racemic), the Emax in assay [1] came out at 84%. For the same compound, the EC50 entry was “Not Active” in assay [2] (hek293), 254 nM in assay [3] (read-out: EC50) and “Not Active” in assay [4] (hek293).

Turning to `CCCCCOc1ccccc1[C@H]1C[C@@H]1CN.Cl` (racemic), the EC50 entry in assay [2] (hek293), in assay [3] (hek293) and in assay [4] (hek293) was “Not Active” throughout.

Turning to `Cl.NC[C@H]1C[C@@H]1c1ccccc1OCC1CC1` (racemic), the EC50 result in assay [2] (hek293) and in assay [4] (hek293) was “Not Active” each time.

For the compound `Cl.NC[C@H]1C[C@@H]1c1ccccc1OCC1CCC1` (racemic), the Emax in assay [1] is 31%. In addition, the figures for the 50% effective concentration (EC50) result in assay [2] (hek293), in assay [3] (read-out: EC50) and in assay [4] (hek293) were “Not Active”, 1210 nM and “Not Active”, respectively.

Consider `Cl.NC[C@H]1C[C@@H]1c1ccccc1OCC1CCCCC1` (racemic), for which the EC50 entry in assay [2] (hek293), in assay [3] (hek293) and in assay [4] (hek293) was “Not Active” throughout.

On to `Cl.NC[C@H]1C[C@@H]1c1ccccc1OCc1ccccc1` (racemic), for which the maximal effect (Emax) in assay [1] is 74%; in assay [5] it was 20%. Also, the EC50 entry in assay [2] (hek293) was “Not Active”; in assay [3] (read-out: EC50), 304 nM; in assay [4] (read-out: EC50), 1080 nM.

For the compound `COc1ccc(-c2ccccc2)cc1[C@H]1C[C@@H]1CN.Cl` (racemic), in assay [1], the Emax worked out at 64%. Besides, the results for the EC50 entry in assay [2] (hek293), in assay [3] (read-out: EC50) and in assay [4] (hek293) were “Not Active”, 3800 nM and “Not Active”, respectively.

In the case of `COc1ccc(-c2ccccc2C)cc1[C@H]1C[C@@H]1CN.Cl` (racemic), the maximal effect (Emax) in assay [1] was found to be 67%. The concentration giving a half-maximal response (EC50) entry is “Not Active” in assay [2] (hek293), 3470 nM in assay [3] (read-out: EC50) and “Not Active” in assay [4] (hek293).

With `NC[C@H]1C[C@@H]1c1ccccc1OCC1CC1` (racemic), the Emax in assay [1] was 60%.

Source of the values: ChEMBL document CHEMBL2021856 (ACS Med Chem Lett, 2011).
